Assay results reported in ChEMBL document CHEMBL1153167, “Gastroprotective flavonoid constituents from Oroxylum indicum Vent” (Bioorg Med Chem Lett, 2010).
Active and inactive are the calls of the source. No cut-off for these calls is given here.

Legend:
Type in all cases: functional, organism-based
Design in all cases: dose 25 mg/kg
Rattus norvegicus [1] = test: Gastroprotective activity against ethanol-induced ulceritis in 48 hrs fasted Wistar rat at 25 mg/kg, po pretreated 1 hr before ethanol challenge followed by pylorus ligation measured after 4 hrs
Method in brief: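 Rats fasted 48 h, six per group, were dosed orally. Ethanol was given intragastrically 1 h later. One hour after the ethanol, the pylorus was ligated under anesthesia. Animals were killed 4 h after ligation and ulcers were indexed. Read-out is % protection, mean ± SD.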

Rattus norvegicus [2] = test: Gastroprotective activity against cold restraint-induced ulceritis in Wistar rat at 25 mg/kg, po pretreated before cold restraination measured after 2 hrs
Method in brief: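 After the oral dose, rats (six per group) were restrained at 4 °C for 2 h. The stomach was then opened along the greater curvature and severity was scored as mean ulcer index. Read-out is % protection, mean ± SD.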

Rattus norvegicus [3] = test: Gastroprotective activity against pylorus ligation-induced ulcer in 48 hrs fasted Wistar rat at 25 mg/kg rat pretreated 1 hr before pylorus ligation measured after 4 hrs
Method in brief: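 Rats fasted 48 h, six per group, were dosed as a 1% Tween-80 suspension at 1 mL per rat. After 1 h the pylorus was ligated under anesthesia. Animals were killed 4 h after ligation for evaluation. Read-out is % protection, mean ± SD.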

Rattus norvegicus [4] = test: Gastroprotective activity against aspirin-induced ulceritis in Wistar rat at 25 mg/kg, po pretreated 5 days before aspirin challenge measured after 24 hrs of fasting
Method in brief: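 Rats, six per group, were dosed with test sample for five days, then given aspirin 200 mg/kg body weight suspended in 1% Tween-80. They were fasted 24 h and killed by cervical dislocation. Stomachs were opened along the greater curvature, washed with lukewarm saline and scored for ulcer index under a dissecting microscope. Read-out is % protection, mean ± SD.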

Row | Compound | Activity (Rattus norvegicus [1]) | Activity (Rattus norvegicus [2]) | Activity (Rattus norvegicus [3]) | Activity (Rattus norvegicus [4])
1 | COc1cc(O)c2c(=O)cc(-c3ccccc3)oc2c1 | inactive | inactive | inactive | inactive
2 | O=c1cc(-c2ccccc2)oc2cc(O)cc(O)c12 | Active | Active | Active | Active
3 | COc1c(O)cc2c(c1O)C(=O)C[C@@H](c1ccccc1)O2 | Active | Active | Active | Active
4 | COc1ccc(-c2cc(=O)c3c(O)cc(OC)cc3o2)cc1 | inactive | inactive | inactive | inactive
5 | COc1c(O)cc2oc(-c3ccccc3)cc(=O)c2c1O | Active | Active | Active | Active
6 | COc1cc(O)c2c(=O)cc(-c3c(OC)cccc3O[C@H]3O[C@@H](CO)[C@H](O)[C@@H](O)[C@@H]3O)oc2c1 | inactive | inactive | inactive | inactive
